Experimental data reported in ChEMBL document CHEMBL4138224, “DNA intercalators based on (1,10-phenanthrolin-2-yl)isoxazolidin-5-yl core with better growth inhibition and selectivity than cisplatin upon head and neck squamous cells carcinoma” (Eur J Med Chem, 2018).
pIC50: −log10 of the molar value. Activity calls are given as the source filed them. The calls are words filed in the database; no cut-off is given here.

What was measured:
[1] = system: HeLa; assay: Cytotoxicity against human HeLa cells assessed as decrease in cell viability after 24 hrs by MTT assay; format: functional, cell-based
Procedure, shortened: (§1)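 Cells seeded at 1×10^4 per well in complete medium with 10% FBS and antibiotics, 37 °C, 5% CO2. Washed with serum-free medium, then exposed to compounds for 24 h. MTT (5 mg/mL) added for a further 4 h, formazan dissolved in DMSO, absorbance read at 490 nm. Triplicates; IC50 obtained by non-linear regression of dose-response curves.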

[2] = Cytotoxicity against human HN6 cells assessed as decrease in cell viability after 24 hrs by MTT assay; format: functional, cell-based; details: HN-6, 24 h; procedure, shortened: as §1
[3] = system: WSU-HN13; assay: Cytotoxicity against human HN13 cells assessed as decrease in cell viability after 24 hrs by MTT assay; format: functional, cell-based; details: WSU-HN13, 24 h; procedure, shortened: as §1
[4] = system: 184B5; assay: Cytotoxicity against human 184B5 cells assessed as decrease in cell viability after 24 hrs by MTT assay; format: cell-based; details: 184B5, 24 h; procedure, shortened: as §1
[5] = system: Bacteria; assay: Induction of bacterial pGEM-T easy DNA intercalation assessed as topoisomerase 1-mediated conversion of relaxed plasmid DNA to negatively supercoiled DNA at 10 nM after 30 mins by agarose-gel electrophoresis method
Procedure, shortened: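 Relaxed pGEM-T Easy plasmid was made by Topo I treatment of supercoiled plasmid. Stopped with SDS/proteinase K (30 min, 50 °C). Run on 1% agarose in TBE, ethidium bromide stain; relaxed-to-supercoiled conversion scored.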

[6] = organism: Bos taurus; assay: Induction of calf thymus B DNA intercalation at 36 uM by CD spectra method
Procedure, shortened: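 CD titration at 25 °C in quartz cells: fixed ct-DNA (12.6 μM in base pair) with compound added from a 4.26 mM DMSO stock, final 0 to about 35 μM. Each spectrum is an average of 5 runs with 5 min equilibration before each scan, corrected for dilution, cell and solvent.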

[7] = organism: Bos taurus; assay: Induction of calf thymus B DNA intercalation assessed as DNA melting temperature at 31 uM by UV-vis spectrophotometric method (reference value: 354K)
Procedure, shortened: (§2)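 ct-DNA (31 μM in base pair) mixed with 31 μM compound, taken as saturating, in PBS. Absorbance at 260 nm monitored while heating 308 to 388 K at 1 K/min with a Peltier unit, giving melting curves. Binding constants estimated from the melting data.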

[8] = organism: Bos taurus; assay: Induction of calf thymus B DNA intercalation assessed as drug binding constant at DNA melting temperature at 31 uM by UV-vis spectrophotometric method; procedure, shortened: as §2
[9] = Potency index, ratio of cisplatin IC50 to test compound IC50 for human HN6 cells; format: functional
[10] = system: WSU-HN13; assay: Potency index, ratio of cisplatin IC50 to test compound IC50 for human HN13 cells; format: functional
[11] = Selectivity index, ratio of IC50 for human 184B5 cells to IC50 for human HeLa cells; format: toxicity; details: 184B5 cells versus HeLa cells, read-out: Ratio IC50
[12] = Selectivity index, ratio of IC50 for human 184B5 cells to IC50 for human HN6 cells; format: toxicity; details: 184B5 cells versus HN6 cells, read-out: Ratio IC50
[13] = Selectivity index, ratio of IC50 for human 184B5 cells to IC50 for human HN13 cells; format: toxicity; details: 184B5 cells versus HN13 cells, read-out: Ratio IC50

Row | Activity [5] | Activity [6] | Tm [7] [°C] | K [8] | Structure (SMILES) | pIC50 [1] | pIC50 [2] | pIC50 [3] | pIC50 [4] | Ratio IC50 [9] | Ratio IC50 [10] | selectivity ratio [11] | selectivity ratio [12] | selectivity ratio [13]
1 | Active | Active | 81.9 | 9.26 ×10³ /M | COc1ccccc1CN1O[C@@H](CO)C[C@@H]1c1ccc2ccc3cccnc3c2n1 (relative stereo) | 4.40 | 4.61 | 4.60 | 3.42 | – | – | – | – | –
2 | Active | Active | 84.9 | 4.53 ×10⁴ /M | COc1ccccc1CN1O[C@H](CO)C[C@@H]1c1ccc2ccc3cccnc3c2n1 (relative stereo) | 4.88 | 5.20 | 5.35 | 3.49 | 3.4 | 9.2 | 24.3 | 51.4 | 72
